Assay results as given in PMC5582369 (British Journal of Clinical Pharmacology, 2017).

Experiments:
Na+/H+ exchange = settings: healthy volunteers, cited from earlier work
[1] = Cefadroxil plasma pharmacokinetics, phase 1 two-period crossover study; format: in vivo, healthy volunteers (human)
PepT1 = settings: in vitro; cited from earlier work
[2] = Tenapanor plasma concentration; format: in vivo, healthy volunteers (human); settings: tenapanor 15 mg b.i.d., day 5
Outline: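 Blood was drawn predose and 1, 2 and 4 h after the day-5 morning dose of the test compound (15 mg twice daily from day 1). Plasma was extracted liquid–liquid with a deuterated internal standard, evaporated under nitrogen and reconstituted. Analysis was by LC-MS/MS, validated over 0.500–100 ng ml–1, with a lower limit of quantitation of 0.5 ng ml–1.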

NHE3 = molecular target: T1, NHE3 (Homo sapiens, UniProt P48764); assay: Stool frequency and consistency; format: in vivo, healthy volunteers (human); settings: mean ± SD over overall tenapanor 15 mg b.i.d. dosing period; day –1: 3.7 ± 1.0
T1 sequence (P48764 26-834): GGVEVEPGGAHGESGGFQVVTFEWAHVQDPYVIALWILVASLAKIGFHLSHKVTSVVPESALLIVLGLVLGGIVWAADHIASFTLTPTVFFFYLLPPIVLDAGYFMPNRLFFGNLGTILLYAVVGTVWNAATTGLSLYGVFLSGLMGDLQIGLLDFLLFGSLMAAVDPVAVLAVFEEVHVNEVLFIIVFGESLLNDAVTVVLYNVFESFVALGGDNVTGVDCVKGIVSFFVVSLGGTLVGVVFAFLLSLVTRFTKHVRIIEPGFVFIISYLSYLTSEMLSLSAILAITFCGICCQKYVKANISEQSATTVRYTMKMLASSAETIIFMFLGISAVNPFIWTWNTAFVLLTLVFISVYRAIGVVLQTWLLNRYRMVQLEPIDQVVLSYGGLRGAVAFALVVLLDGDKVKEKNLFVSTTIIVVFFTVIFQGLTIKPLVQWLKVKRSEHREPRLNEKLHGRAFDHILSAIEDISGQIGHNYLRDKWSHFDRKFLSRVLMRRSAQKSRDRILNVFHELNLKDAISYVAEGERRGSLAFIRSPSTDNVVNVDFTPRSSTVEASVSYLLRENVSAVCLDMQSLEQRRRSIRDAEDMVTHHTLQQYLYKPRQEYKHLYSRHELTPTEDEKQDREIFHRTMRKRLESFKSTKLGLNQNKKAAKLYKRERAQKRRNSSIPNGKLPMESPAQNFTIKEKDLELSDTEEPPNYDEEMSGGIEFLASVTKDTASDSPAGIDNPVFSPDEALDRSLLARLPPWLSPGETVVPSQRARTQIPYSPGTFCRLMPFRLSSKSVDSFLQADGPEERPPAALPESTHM

[3] = Safety and tolerability assessments; format: in vivo, healthy volunteers (human)
Outline: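 Healthy adults (18–50 y, BMI 18–30 kg m–2, 50–100 kg) got the oral test compound 15 mg twice daily for 4 days, then a single 15 mg dose with a 500 mg probe cephalosporin on day 5, 5–10 min before standardized meals. Adverse events were monitored from screening to follow-up, 7–10 days after the last dose. Vital signs, ECGs, physical exams and clinical labs were also collected.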

[4] = whole study, all AEs occurred in the tenapanor treatment period

For `N=C(N)NC(=O)c1nc(Cl)c(N)nc1N` [Amiloride], the “Effect on gastrointestinal uptake of amoxicillin” value (Na+/H+ exchange) is listed as “decrease the gastrointestinal uptake” and the “Effect on amoxicillin absorption in the gut” value (Na+/H+ exchange; jejunal perfusion with amiloride and amoxicillin) is listed as “did not affect amoxicillin absorption”.

In the case of `CC1=C(C(=O)O)N2C(=O)[C@@H](NC(=O)[C@H](N)c3ccc(O)cc3)[C@H]2SC1` [Cefadroxil], the “t½ (apparent terminal half-life) of cefadroxil” value ([1]; cefadroxil 500 mg alone, geometric mean (GCV, %), n = 28) is given as 2.0 (11.1) h, the Tmax ([1]; human, plasma, oral, 500 mg) is given as 1.5 h and the “Affinity for PepT1” value (PepT1) is given as “moderate affinity”.

With `CN1Cc2c(Cl)cc(Cl)cc2[C@H](c2cccc(S(=O)(=O)NCCOCCOCCNC(=O)NCCCCNC(=O)NCCOCCOCCNS(=O)(=O)c3cccc([C@@H]4CN(C)Cc5c(Cl)cc(Cl)cc54)c3)c2)C1` [Tenapanor] the “Detection of tenapanor in plasma” value [2] was “not detected in plasma”, the “BSFS score (stool consistency)” value (NHE3) was 5.4 ± 1.2 and the “Serious AEs or discontinuations due to AEs” value ([3]; during the study, 28 volunteers) was “No serious AEs or discontinuations due to AEs”. For the same compound, the Tolerability ([3]; tenapanor 15 mg b.i.d., 28 volunteers) was “generally well tolerated”, the “Abdominal distension (n volunteers)” value [3, 4] was 4 and the “Abdominal pain (n volunteers)” value [3, 4] was 4. For the same compound, the “Abnormal gastrointestinal sounds (n volunteers)” value [3, 4] was 3, the “Diarrhoea (n volunteers)” value [3, 4] was 2 and the “Flatulence (n volunteers)” value [3, 4] was 2.
